Assay [1] concerns A549. Kind of assay: Growth inhibition of human non-small-lung carcinoma (A549) cell line. The assay is classed as functional, cell-based.
Assay [2] relates to HT-29. The assay is described as follows: Growth inhibition of human colon carcinoma (HT-29) cell line. In kind it is functional, cell-based. The method in brief: (§1)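 Cells seeded at 400/well, attached overnight, grown in RPMI-1640 with 5% fetal bovine serum and 5% Nu Serum. Taxanes in DMSO, diluted in medium, 72 h exposure, triplicate wells. Fixed with ice-cold 50% TCA (1 h, 4 °C), stained with 0.4% sulforhodamine B, dye dissolved in 10 mM Tris (pH 10.5), OD 570 nm. IC50 from sigmoid-Emax nonlinear regression, weighted by reciprocal squared predicted effect.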

Assay [3] deals with A121. The assay is described as follows: Growth inhibition of human ovarian carcinoma (A121) cell line. In kind it is functional, cell-based. The method in brief:
as §1

The subject of assay [4] is MCF7R. The assay is described as follows: Growth inhibition of human mammary carcinoma 180 fold resistant to doxorubicin (MCF-7-R) cell line. The assay is classed as functional, cell-based.
The test system of assay [5] is MCF7. The assay is described as follows: Growth inhibition of human mammary carcinoma (MCF-7) cell line. In kind it is functional, cell-based. The method in brief:
as §1

A short description of assay [6]: Ratio of growth inhibition (IC50) of MCF7-R / MCF-7 cell lines. In kind it is functional, Homo sapiens.

The results in this text go back to ChEMBL document CHEMBL1130282, “Syntheses and structure-activity relationships of taxoids derived from 14 beta-hydroxy-10-deacetylbaccatin III” (J Med Chem, 1997).

As usually defined, the IC50 is the concentration that inhibits the measured activity by half. Higher therefore signals a need for much substance. Regarding `CC(=O)O[C@@]12COC1C[C@H](O)[C@@]1(C)C(=O)[C@H](OC(=O)N(C)C)C3=C(C)[C@@H](OC(=O)[C@H](O)[C@H](C=C(C)C)NC(=O)OC(C)(C)C)[C@@H]4OC(=O)O[C@]4([C@@H](OC(=O)c4ccccc4)C21)C3(C)C` (stereo not given in full), the IC50 in assay [1] is 0.6 nM; in assay [2] it was 1.2 nM; in assay [3] it was 0.7 nM; in assay [4], 33 nM; in assay [5] it was 0.4 nM. Also, the Ratio in assay [6] is 83.
As for `CCC[C@H](NC(=O)OC(C)(C)C)[C@@H](O)C(=O)O[C@@H]1C(C)=C2[C@@H](O)C(=O)[C@@]3(C)C([C@H](OC(=O)c4ccccc4)[C@@]4(OC(=O)O[C@@H]14)C2(C)C)[C@]1(OC(C)=O)COC1C[C@@H]3O` (stereo not given in full), the IC50 stood at 4.4 nM in assay [1]; 3.8 nM in assay [2]; 2.1 nM in assay [3]; 265 nM in assay [4]; 4.2 nM in assay [5]. In assay [6], the Ratio stood at 92.
In the case of `CC(=O)O[C@@]12COC1C[C@H](O)[C@@]1(C)C(=O)[C@H](O)C3=C(C)[C@@H](OC(=O)[C@H](O)[C@@H](NC(=O)OC(C)(C)C)c4ccccc4)[C@@H]4OC(=O)O[C@]4([C@@H](OC(=O)c4ccccc4)C21)C3(C)C` (stereo not given in full), the IC50 in assay [1] turned out to be 2.1 nM; in assay [2], 1.8 nM; in assay [3], 6.2 nM; in assay [4], 543 nM; in assay [5], 1.8 nM. For the same molecule, in assay [6], the Ratio came out at 302.
In the case of `C/C=C/C(=O)O[C@H]1C(=O)[C@@]2(C)C([C@H](OC(=O)c3ccccc3)[C@]34OC(=O)O[C@H]3[C@H](OC(=O)[C@H](O)[C@H](C=C(C)C)NC(=O)CCCCC)C(C)=C1C4(C)C)[C@]1(OC(C)=O)COC1C[C@@H]2O` (stereo not given in full), the IC50 came to 25 nM in assay [1]; 28 nM in assay [2]; 17 nM in assay [3]; 137 nM in assay [4]; 2.1 nM in assay [5]. The Ratio in assay [6] was 65.
For the molecule `CCCCCC(=O)N[C@@H](c1ccccc1)[C@@H](O)C(=O)O[C@@H]1C(C)=C2[C@@H](O)C(=O)[C@@]3(C)C([C@H](OC(=O)c4ccccc4)[C@@]4(OC(=O)O[C@@H]14)C2(C)C)[C@]1(OC(C)=O)COC1C[C@@H]3O` (stereo not given in full), the IC50 in assay [1] is 389 nM; in assay [2], 157 nM; in assay [3] it was 330 nM; in assay [4], above 1000 nM; in assay [5], 13 nM.
For `CC(=O)O[C@@]12COC1C[C@H](O)[C@@]1(C)C(=O)[C@H](O)C3=C(C)[C@@H](OC(=O)[C@H](O)[C@@H](NC(=O)c4ccccc4)c4ccccc4)[C@@H]4OC(=O)O[C@]4([C@@H](OC(=O)c4ccccc4)C21)C3(C)C` (stereo not given in full) the same measures were 33 nM, 24 nM, 105 nM, above 1000 nM and 11 nM.
Regarding `CC(=O)O[C@@]12COC1C[C@H](O)[C@@]1(C)C(=O)[C@H](O)C3=C(C)[C@@H](OC(=O)[C@H](O)[C@H](CC(C)C)NC(=O)OC(C)(C)C)[C@@H]4OC(=O)O[C@]4([C@@H](OC(=O)c4ccccc4)C21)C3(C)C` (stereo not given in full), the IC50 in assay [1] worked out at 1.8 nM; in assay [2], 3.4 nM; in assay [3], 1 nM; in assay [4] it was 385 nM; in assay [5], 2.7 nM.
In the same order, the values of `CC(=O)O[C@@]12COC1C[C@H](O)[C@@]1(C)C(=O)[C@H](O)C3=C(C)[C@@H](OC(=O)[C@H](O)[C@H](CC(C)(C)C)NC(=O)OC(C)(C)C)[C@@H]4OC(=O)O[C@]4([C@@H](OC(=O)c4ccccc4)C21)C3(C)C` (stereo not given in full) are 51 nM, 52 nM, 106 nM, above 1000 nM and 48 nM.
In the same order, the values of `CCCCCC(=O)N[C@@H](C=C(C)C)[C@@H](O)C(=O)O[C@@H]1C(C)=C2[C@@H](OC(=O)N(C)C)C(=O)[C@@]3(C)C([C@H](OC(=O)c4ccccc4)[C@@]4(OC(=O)O[C@@H]14)C2(C)C)[C@]1(OC(C)=O)COC1C[C@@H]3O` (stereo not given in full) are 5.5 nM, 5.1 nM, 4.8 nM, 295 nM and 1.7 nM.
`CC(=O)O[C@@]12CO[C@@H]1C[C@H](O)[C@@]1(C)C(=O)[C@H](O)C3=C(C)[C@@H](OC(=O)[C@H](O)[C@@H](NC(=O)OC(C)(C)C)c4ccccc4)[C@H](O)[C@@](O)([C@@H](OC(=O)c4ccccc4)C12)C3(C)C` (stereo not given in full) displayed an IC50 in assay [4] above 1000 nM.
Turning to `CCC[C@H](NC(=O)OC(C)(C)C)[C@@H](O)C(=O)O[C@@H]1C(C)=C2[C@@H](OC(C)=O)C(=O)[C@@]3(C)C([C@H](OC(=O)c4ccccc4)[C@@]4(OC(=O)O[C@@H]14)C2(C)C)[C@]1(OC(C)=O)COC1C[C@@H]3O` (stereo not given in full), the half-inhibitory concentration (IC50) amounted to 4.7 nM in assay [1]; 4.8 nM in assay [2]; 2.3 nM in assay [3]; 201 nM in assay [4]; 4.6 nM in assay [5]. In addition, in assay [6], the Ratio is 44.
With `C/C=C/C(=O)O[C@H]1C(=O)[C@@]2(C)C([C@H](OC(=O)c3ccccc3)[C@]34OC(=O)O[C@H]3[C@H](OC(=O)[C@H](O)[C@H](C=C(C)C)NC(=O)OC(C)(C)C)C(C)=C1C4(C)C)[C@]1(OC(C)=O)COC1C[C@@H]2O` (stereo not given in full), the IC50 in assay [1] worked out at 0.5 nM; in assay [2] it was 1.5 nM; in assay [3], 0.8 nM; in assay [4] it was 17 nM; in assay [5], 0.4 nM. The Ratio in assay [6] is reported as 43.
`CC(=O)O[C@H]1C(=O)[C@@]2(C)C([C@H](OC(=O)c3ccccc3)[C@]34OC(=O)O[C@H]3[C@H](OC(=O)[C@H](O)[C@@H](NC(=O)OC(C)(C)C)c3ccco3)C(C)=C1C4(C)C)[C@]1(OC(C)=O)COC1C[C@@H]2O` (stereo not given in full): the IC50 amounted to 0.5 nM in assay [1]; 0.6 nM in assay [2]; 0.4 nM in assay [3]; 49 nM in assay [4]; 0.5 nM in assay [5]. Besides, the Ratio in assay [6] amounted to 96.
On to `CCCCCC(=O)N[C@@H](C=C(C)C)[C@@H](O)C(=O)O[C@@H]1C(C)=C2[C@@H](OC(=O)C3CC3)C(=O)[C@@]3(C)C([C@H](OC(=O)c4ccccc4)[C@@]4(OC(=O)O[C@@H]14)C2(C)C)[C@]1(OC(C)=O)COC1C[C@@H]3O` (stereo not given in full), for which the IC50 in assay [1] is 18 nM; in assay [2], 16 nM; in assay [3], 12 nM; in assay [4], 321 nM; in assay [5], 3.2 nM. Moreover, the Ratio in assay [6] was found to be 100.
In the case of `CC(=O)O[C@@]12COC1C[C@H](O)[C@@]1(C)C(=O)[C@H](O)C3=C(C)[C@@H](OC(=O)[C@H](O)[C@@H](NC(=O)OC(C)(C)C)c4ccco4)[C@@H]4OC(=O)O[C@]4([C@@H](OC(=O)c4ccccc4)C21)C3(C)C` (stereo not given in full), the half-inhibitory concentration (IC50) in assay [1] was determined as 0.5 nM; in assay [2] it was 0.6 nM; in assay [3] it was 0.4 nM; in assay [4], 135 nM; in assay [5] it was 0.5 nM. For the same molecule, the Ratio in assay [6] came to 270.
